Holding throughout (format): ADME, organism-based
Series [1] deals with Homo sapiens. The series can be described thus: Dose normalized AUC (0-24h) in opiate abstinence syndrome patient at 30 to 100 mg, po QD after 2 days. The following applies: in vivo. The method, boiled down: (§1)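 Male patients on individualized once-daily methadone (30-100 mg) sampled on day 2, before any coadministration. Plasma taken at 1, 2, 3, 4, 6, 8, 10, 12, 16 and 24 h postdose. (R)- and (S)-methadone quantified by chiral LC-MS/MS (range 5 to 500 ng/ml per enantiomer). Noncompartmental analysis: Cmax/Tmax observed, AUC0-24 by linear/log-trapezoidal method. Normalized lines scaled to a 100-mg dose.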

A short description of series [2]: Dose normalized Tmax in opiate abstinence syndrome patient at 30 to 100 mg, po QD after 2 days. The following applies: human, in vivo. The method, boiled down:
as §1

A short description of series [3]: Cmax in opiate abstinence syndrome patient at 30 to 100 mg, po QD after 2 days. The conditions noted are these: human, in vivo. The method, boiled down: as §1
Series [4] relates to Homo sapiens. As to the kind of experiment: Dose normalized Cmax in opiate abstinence syndrome patient at 30 to 100 mg, po QD after 2 days. The conditions noted are these: in vivo, 48 h. The method, boiled down:
as §1

A short description of series [5]: AUC (0-24h) in opiate abstinence syndrome patient at 30 to 100 mg, po QD after 2 days. The conditions noted are these: human, plasma. The method, boiled down:
as §1

For `CCC(=O)C(C[C@H](C)N(C)C)(c1ccccc1)c1ccccc1` [ESMETHADONE], the AUC (commonly concentration integrated over time) was found to be 5730 ng·h/mL in series [1] and 4030 ng·h/mL in series [5]. For the same compound, the time of peak concentration (Tmax) (commonly the time from dosing to the highest level) in series [2] was 1 h. Besides, the Cmax (commonly the maximum level reached in the sampled fluid or tissue) is 287 ng/mL in series [3] and 366 ng/mL in series [4].

Turning to `CCC(=O)C(C[C@@H](C)N(C)C)(c1ccccc1)c1ccccc1` [LEVOMETHADONE], the AUC in series [1] was found to be 5540 ng·h/mL; in series [5], 4300 ng·h/mL. Also, the time of peak concentration (Tmax) in series [2] turned out to be 1 h. The Cmax in series [3] is 256 ng/mL; in series [4] it was 322 ng/mL.

The record behind these values is ChEMBL document CHEMBL1142156, “Pharmacokinetic interaction between voriconazole and methadone at steady state in patients on methadone therapy” (Antimicrob Agents Chemother, 2007).
